Data: ChEMBL document CHEMBL4152234, “Aminobenzothiazole derivatives stabilize the thermolabile p53 cancer mutant Y220C and show anticancer activity in p53-Y220C cell lines” (Eur J Med Chem, 2018)

Columns and labels:
[1] = system: Cellular tumor antigen p53 (Homo sapiens), P04637 [Y220C]; assay: Activation of p53 Y220C mutant in human NUGC3 cells assessed as change in ATR mRNA level at 60 uM after 18 hrs by RT-PCR method relative to control; format: cell-based
Summary of the method: (§1)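 p53 signalling qPCR array covering 84 genes. Cells were exposed for 18 h, with 0.5% DMSO in both compound and control samples. Total RNA was extracted and purified. Fold-changes were calculated by ΔΔCt using β2-microglobulin (B2M) as the housekeeping gene. Two independent biological replicates were run per cell line.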

[2] = system: Cellular tumor antigen p53 (Homo sapiens), P04637 [Y220C]; assay: Activation of p53 Y220C mutant in human NUGC3 cells assessed as change in CDC25C mRNA level at 60 uM after 18 hrs by RT-PCR method relative to control; format: cell-based; summary of the method: as §1
[3] = system: Cellular tumor antigen p53 (Homo sapiens), P04637 [Y220C]; assay: Activation of p53 Y220C mutant in human NUGC3 cells assessed as change in APAF1 mRNA level at 60 uM after 18 hrs by RT-PCR method relative to control; format: cell-based; summary of the method: as §1
[4] = target: T1, Cellular tumor antigen p53 (Homo sapiens, UniProt P04637); assay: Activation of p53 in human NUGC4 cells assessed as change in APAF1 mRNA level at 60 uM after 18 hrs by RT-PCR method relative to control; format: cell-based; conditions: read-out: FC
Summary of the method: (§2)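 p53 signalling qPCR array covering 84 p53 pathway genes. Cells were exposed for 18 h, and compound and control wells both held 0.5% DMSO. Total RNA was extracted and purified. Fold-changes were calculated by the ΔΔCt method against the untreated sample, with β2-microglobulin (B2M) as the housekeeping gene. Each cell line was run in two independent biological replicates.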

[5] = target: T1, Cellular tumor antigen p53; assay: Activation of p53 in human NUGC4 cells assessed as change in RPRM mRNA level at 60 uM after 18 hrs by RT-PCR method relative to control; format: cell-based; conditions: read-out: FC
[6] = target: T1, Cellular tumor antigen p53; assay: Activation of p53 in human NUGC4 cells assessed as change in RB1 mRNA level at 60 uM after 18 hrs by RT-PCR method relative to control; format: cell-based; conditions: read-out: FC
[7] = target: T1, Cellular tumor antigen p53; assay: Activation of p53 in human NUGC4 cells assessed as change in F0X03 mRNA level at 60 uM after 18 hrs by RT-PCR method relative to control; format: cell-based; conditions: read-out: FC
Summary of the method: (§3)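 p53 signaling qPCR array of 84 p53-pathway genes. Cells were treated in 6-well plates for 18 h with 0.5% DMSO in compound and control samples. Total RNA was extracted and fold-changes were obtained by the ΔΔCt method against untreated control, with β2-microglobulin (B2M) as housekeeping gene. Two independent biological replicates per cell line.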

[8] = system: Cellular tumor antigen p53 (Homo sapiens), P04637 [Y220C]; assay: Activation of p53 Y220C mutant in human NUGC3 cells assessed as change in GADD45A mRNA level at 60 uM after 18 hrs by RT-PCR method relative to control; format: cell-based; summary of the method: as §1
[9] = system: Cellular tumor antigen p53 (Homo sapiens), P04637 [Y220C]; assay: Activation of p53 Y220C mutant in human NUGC3 cells assessed as change in PRC1 mRNA level at 60 uM after 18 hrs by RT-PCR method relative to control; format: cell-based; summary of the method: as §2
[10] = target: T1, Cellular tumor antigen p53; assay: Activation of p53 in human NUGC4 cells assessed as change in CCNB1 mRNA level at 60 uM after 18 hrs by RT-PCR method relative to control; format: cell-based; conditions: read-out: FC; summary of the method: as §3
SW1088 = assay: Antiproliferative activity against human SW1088 cells harboring p53 R273C mutant assessed as cell viability at <40 uM after 72 hrs by CellTiter-Glo assay relative to control
[11] = system: Cellular tumor antigen p53 (Homo sapiens), P04637 [Y220C]; assay: Activation of p53 Y220C mutant in human NUGC3 cells assessed as change in E2F3 mRNA level at 60 uM after 18 hrs by RT-PCR method relative to control; format: cell-based; summary of the method: as §1
[12] = target: T1, Cellular tumor antigen p53; assay: Activation of p53 in human NUGC4 cells assessed as change in CDK4 mRNA level at 60 uM after 18 hrs by RT-PCR method relative to control; format: cell-based; conditions: read-out: FC; summary of the method: as §3
[13] = target: T1, Cellular tumor antigen p53; assay: Activation of p53 in human NUGC4 cells assessed as change in PTEN mRNA level at 60 uM after 18 hrs by RT-PCR method relative to control; format: cell-based; conditions: read-out: FC
[14] = system: Cellular tumor antigen p53 (Homo sapiens), P04637 [Y220C]; assay: Activation of p53 Y220C mutant in human NUGC3 cells assessed as change in TP63 mRNA level at 60 uM after 18 hrs by RT-PCR method relative to control; format: cell-based; summary of the method: as §2
[15] = system: Cellular tumor antigen p53 (Homo sapiens), P04637 [Y220C]; assay: Activation of p53 Y220C mutant in human NUGC3 cells assessed as change in TSC1 mRNA level at 60 uM after 18 hrs by RT-PCR method relative to control; format: cell-based; summary of the method: as §2
[16] = target: T1, Cellular tumor antigen p53; assay: Activation of p53 in human NUGC4 cells assessed as change in MYC mRNA level at 60 uM after 18 hrs by RT-PCR method relative to control; format: cell-based; conditions: read-out: FC; summary of the method: as §3
[17] = target: T1, Cellular tumor antigen p53; assay: Activation of p53 in human NUGC4 cells assessed as change in CCNH mRNA level at 60 uM after 18 hrs by RT-PCR method relative to control; format: cell-based; conditions: read-out: FC; summary of the method: as §3
[18] = target: T1, Cellular tumor antigen p53; assay: Activation of p53 in human NUGC4 cells assessed as change in BID mRNA level at 60 uM after 18 hrs by RT-PCR method relative to control; format: cell-based; conditions: read-out: FC; summary of the method: as §2
[19] = target: T1, Cellular tumor antigen p53; assay: Activation of p53 in human NUGC4 cells assessed as change in TADA3 mRNA level at 60 uM after 18 hrs by RT-PCR method relative to control; format: cell-based; conditions: read-out: FC
[20] = Solubility of the compound in water; format: physicochemical; conditions: buffer
[21] = system: Cellular tumor antigen p53 (Homo sapiens), P04637 [Y220C]; assay: Activation of p53 Y220C mutant in human NUGC3 cells assessed as change in FAS mRNA level at 60 uM after 18 hrs by RT-PCR method relative to control; format: cell-based; summary of the method: as §1
[22] = target: T1, Cellular tumor antigen p53; assay: Activation of p53 in human NUGC4 cells assessed as change in EGFR mRNA level at 60 uM after 18 hrs by RT-PCR method relative to control; format: cell-based; conditions: read-out: FC; summary of the method: as §3
[23] = target: T1, Cellular tumor antigen p53; assay: Activation of p53 in human NUGC4 cells assessed as change in CHEK1 mRNA level at 60 uM after 18 hrs by RT-PCR method relative to control; format: cell-based; conditions: read-out: FC; summary of the method: as §3
[24] = system: Cellular tumor antigen p53 (Homo sapiens), P04637 [Y220C]; assay: Activation of p53 Y220C mutant in human NUGC3 cells assessed as change in PRKCA mRNA level at 60 uM after 18 hrs by RT-PCR method relative to control; format: cell-based; summary of the method: as §2
[25] = target: T1, Cellular tumor antigen p53; assay: Activation of p53 in human NUGC4 cells assessed as change in TP53AIP1 mRNA level at 60 uM after 18 hrs by RT-PCR method relative to control; format: cell-based; conditions: read-out: FC
[26] = target: T1, Cellular tumor antigen p53; assay: Activation of p53 in human NUGC4 cells assessed as change in TP53BP2 mRNA level at 60 uM after 18 hrs by RT-PCR method relative to control; format: cell-based; conditions: read-out: FC
[27] = system: Cellular tumor antigen p53 (Homo sapiens), P04637 [Y220C]; assay: Activation of p53 Y220C mutant in human NUGC3 cells assessed as change in KRAS mRNA level at 60 uM after 18 hrs by RT-PCR method relative to control; format: cell-based; summary of the method: as §2
[28] = target: T1, Cellular tumor antigen p53; assay: Activation of p53 in human NUGC4 cells assessed as change in CCNE1 mRNA level at 60 uM after 18 hrs by RT-PCR method relative to control; format: cell-based; conditions: read-out: FC; summary of the method: as §3
[29] = system: Cellular tumor antigen p53 (Homo sapiens), P04637 [Y220C]; assay: Activation of p53 Y220C mutant in human NUGC3 cells assessed as change in TRAF2 mRNA level at 60 uM after 18 hrs by RT-PCR method relative to control; format: cell-based; summary of the method: as §2

With `CCNC(=O)c1c(O)c(I)c(-n2cccc2)c2sc(N(CC)CC)nc12` the fold change (FC) [1] was 1, the fold change (FC) [2] was 0.7 and the fold change (FC) [3] was 1.2. It also gave a fold induction at 60 µM [4] of 1, a fold induction at 60 µM [5] of 7.9 and a fold induction at 60 µM [6] of 0.8. For the same compound, the fold induction at 60 µM [7] was 0.8, the fold change (FC) [8] was 2.2 and the fold change (FC) [9] was 1.1. For the same compound, the fold induction at 60 µM [10] was 0.7, the Activity (SW1088) was over 80% and the fold change (FC) [11] was 1.3. It also gave a fold induction at 60 µM [12] of 0.8, a fold induction at 60 µM [13] of 1 and a fold change (FC) [14] of 1.5. The fold change (FC) [15] was 1.3, the fold induction at 60 µM [16] was 0.7 and the fold induction at 60 µM [17] was 0.9. The fold induction at 60 µM [18] was 0.7, the fold induction at 60 µM [19] was 1 and the solubility [20] was “Insoluble”. The fold change (FC) [21] was 2.6, the fold induction at 60 µM [22] was 1 and the fold induction at 60 µM [23] was 0.7. The fold change (FC) [24] was 1.1, the fold induction at 60 µM [25] was 1 and the fold induction at 60 µM [26] was 0.9. The fold change (FC) [27] was 1.2, the fold induction at 60 µM [28] was 0.5 and the fold change (FC) [29] was 1.4.
